According to ChEMBL document CHEMBL1121798, “Puromycin analogues. Effect of aryl-substituted puromycin analogues on the ribosomal peptidyltransferase reaction” (J Med Chem, 1981):
The source made the active and inactive calls. No cut-off for these calls is given here.

How the values were obtained:
[1] = test system: Escherichia coli; experiment: Michaelis constant (Km) in the peptidyltransferase reaction; format: functional
Outline: (§1)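 E. coli ribosomes (washed, 2.78 A260 units) loaded with Ac[14C]Phe-tRNA (21 pmol) in 100 mM Tris-Cl pH 7.5, 100 mM NH4Cl, 15 mM Mg(OAc)2, 0.65 mM DTT, 1.2 mM GTP, FWR, poly(U), 28 °C for 8 min. Analogue then added as acceptor. Radiolabelled product counted and blank-corrected. Duplicates at five substrate concentrations. Km/Vmax from double-reciprocal plots by Wilkinson analysis.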

[2] = test system: Escherichia coli; experiment: Vmax in the peptidyltransferase reaction; format: functional; outline: as §1
[3] = test system: Escherichia coli; experiment: Compound was evaluated for the substrate activity in the peptidyltransferase reaction of Escherichia coli ribosomes.
[4] = test system: Escherichia coli; experiment: Michaelis constant (Km) in the peptidyltransferase reaction; Inactive; format: functional; outline: as §1

COc1ccc(C[C@H](N)C(=O)N[C@H]2[C@@H](O)[C@H](n3cnc4c(N(C)C)ncnc43)O[C@@H]2CO)cc1
Km [1]: 134 µM | Vmax [2]: 0.99 pmol/min | Substrate efficiency [3]: 100%

CN(C)c1ncnc2c1ncn2C1OC(CO)C(NC(=O)C(N)Cc2ccc([N+](=O)[O-])cc2)C1O (stereo unspecified)
Km [1]: 255 µM | Vmax [2]: 0.39 pmol/min | Substrate efficiency [3]: 20.7%

CN(C)c1ncnc2c1ncn2C1OC(CO)C(NC(=O)C(N)Cc2ccc(NC(=O)CBr)cc2)C1O (stereo unspecified)
Km [4]: inactive

CCCC(=O)Nc1ccc(CC(N)C(=O)NC2C(CO)OC(n3cnc4c(N(C)C)ncnc43)C2O)cc1 (stereo unspecified)
Km [1]: 367 µM | Vmax [2]: 0.53 pmol/min | Substrate efficiency [3]: 19.5%

CC(=O)Nc1ccc(CC(N)C(=O)NC2C(CO)OC(n3cnc4c(N(C)C)ncnc43)C2O)cc1 (stereo unspecified)
Km [1]: 256 µM | Vmax [2]: 0.45 pmol/min | Substrate efficiency [3]: 23.7%

CN(C)c1ncnc2c1ncn2C1OC(CO)C(NC(=O)C(N)Cc2ccc(N)cc2)C1O (stereo unspecified)
Km [1]: 120 µM | Vmax [2]: 0.79 pmol/min | Substrate efficiency [3]: 89%
